The text below walks through data of ChEMBL document CHEMBL2203243, “Synthesis and biological evaluation of novel benzimidazole derivatives and their binding behavior with bovine serum albumin” (Eur J Med Chem, 2012).

In brackets after ≈: the same amount, converted by molar mass. Bounds are passed on as bounds.

The subject of data set [1] is Escherichia coli. The data set can be described thus: Antimicrobial activity against Escherichia coli DH52 by microbroth dilution method. It counts as functional. In outline:
(§1)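 Two-fold serial broth microdilution in 96-well microtest plates, run against four Gram-positive strains, five Gram-negative strains and two fungi.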

The subject of a further data set is Micrococcus luteus. Kind of data set: Antimicrobial activity against Micrococcus luteus ATCC 4698 by microbroth dilution method. It counts as functional. In outline:
as §1
A general note: Dilution methods test growth across graded concentrations, often in twofold steps.

For the next data set, the system named is Bacillus. The data set can be described thus: Antimicrobial activity against Bacillus proteus by microbroth dilution method. It counts as functional. In a few lines: as §1
In data set [2] the test system is Candida. The data set can be described thus: Antimicrobial activity against Candida mycoderma by microbroth dilution method. It counts as functional. In outline:
as §1

The subject of data set [3] is Staphylococcus aureus. Kind of data set: Antimicrobial activity against methicillin-resistant Staphylococcus aureus N315 by microbroth dilution method. The class given is functional.
Data set [4] concerns Pseudomonas aeruginosa. The data set can be described thus: Antimicrobial activity against Pseudomonas aeruginosa by microbroth dilution method. It counts as functional. In a few lines: as §1
Another data set relates to Shigella dysenteriae. Kind of data set: Antimicrobial activity against Shigella dysenteriae by microbroth dilution method. It counts as functional.
In a further data set the test system is Bacillus subtilis. The data set can be described thus: Antimicrobial activity against Bacillus subtilis by microbroth dilution method. It counts as functional. In a few lines: as §1
A short description of data set [5]: Lipophilicity, log P of the compound by UV-Vis spectrophotometric method based saturation shake flask assay. It counts as physicochemical. The settings on record: octanol/water. In outline: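 Log P measured by the traditional saturation shake-flask partition, with compound quantified by UV-vis spectrophotometry.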
Data set [6] is described as follows: Antimicrobial activity against Eberthella typhosa by microbroth dilution method. It counts as functional. In outline: as §1
In data set [7] the test system is Staphylococcus aureus. The data set can be described thus: Antimicrobial activity against Staphylococcus aureus ATCC 25923 by microbroth dilution method. It counts as functional. In outline: as §1
The next data set concerns Candida albicans. Kind of data set: Antimicrobial activity against Candida albicans by microbroth dilution method. The class given is functional. In a few lines: as §1
In another data set the target is Albumin (Bos taurus, UniProt P02769). The data set can be described thus: Binding affinity to BSA at pH 7.4 by UV-vis absorption spectroscopic method. The class given is ADME. The note with it: cattle, isolated protein.
The test system of data set [8] is Pseudomonas aeruginosa. The data set can be described thus: Potency index, ratio of MIC of chloromycin to MIC of compound against Pseudomonas aeruginosa by microbroth dilution method. It counts as functional.
Data set [9] deals with Escherichia coli. The data set can be described thus: Potency index, ratio of MIC of chloromycin to MIC of compound against Escherichia coli DH52 by microbroth dilution method. It counts as functional.
Data set [10] has as its system Staphylococcus aureus. The data set can be described thus: Potency index, ratio of MIC of chloromycin to MIC of compound against methicillin-resistant Staphylococcus aureus N315 by microbroth dilution method. The class given is functional.
Data set [11] deals with Candida. The data set can be described thus: Potency index, ratio of MIC of fluconazole to MIC of compound against Candida mycoderma by microbroth dilution method. It counts as functional.

Albumin, sequence (P02769 whole entry): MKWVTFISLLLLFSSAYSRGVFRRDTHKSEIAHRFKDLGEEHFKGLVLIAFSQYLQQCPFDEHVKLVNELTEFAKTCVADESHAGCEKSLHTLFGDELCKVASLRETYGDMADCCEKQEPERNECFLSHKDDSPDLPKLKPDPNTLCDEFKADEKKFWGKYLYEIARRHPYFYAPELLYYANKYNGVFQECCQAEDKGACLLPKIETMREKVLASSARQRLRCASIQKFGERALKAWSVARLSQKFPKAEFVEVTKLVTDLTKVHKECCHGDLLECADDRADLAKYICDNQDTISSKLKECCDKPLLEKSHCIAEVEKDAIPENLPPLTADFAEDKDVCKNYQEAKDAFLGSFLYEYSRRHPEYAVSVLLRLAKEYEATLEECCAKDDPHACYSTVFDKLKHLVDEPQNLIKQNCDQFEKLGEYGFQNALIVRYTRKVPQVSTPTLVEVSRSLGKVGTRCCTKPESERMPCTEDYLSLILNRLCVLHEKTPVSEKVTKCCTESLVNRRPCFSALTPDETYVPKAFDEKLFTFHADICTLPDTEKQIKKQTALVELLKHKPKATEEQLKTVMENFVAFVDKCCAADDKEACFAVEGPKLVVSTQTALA

By MIC is commonly meant the least concentration at which growth counts as inhibited. For orientation: logP means the decadic logarithm of the partition coefficient of the neutral form, usually between octanol and water. As for `ClCc1nc2ccccc2[nH]1`, the MIC against Escherichia coli [1] is 256 µg/mL (≈ 1540 µM); with Micrococcus luteus, 512 µg/mL (≈ 3070 µM); in the data set on Bacillus it was above 512 µg/mL; in the data set on Candida [2], above 512 µg/mL; against Staphylococcus aureus [3], above 512 µg/mL; in the data set on Pseudomonas aeruginosa [4] it was above 512 µg/mL. Besides, the MIC against Shigella dysenteriae is 512 µg/mL (≈ 3070 µM); against Bacillus subtilis, above 512 µg/mL; in [6], 512 µg/mL (≈ 3070 µM); in the data set on Staphylococcus aureus [7] it was above 512 µg/mL; against Candida albicans, 512 µg/mL (≈ 3070 µM). Also, the logP in data set [5] (read-out: logP) was 1.44.

As for `Cc1c(C(=O)NNCc2nc3ccccc3n2Cc2ccc(Cl)c(Cl)c2)sc(C(=O)NNCc2nc3ccccc3n2Cc2ccc(Cl)c(Cl)c2)c1C`, the MIC in the data set on Escherichia coli [1] was 512 µg/mL (≈ 635 µM); against Micrococcus luteus, above 512 µg/mL; in the data set on Bacillus it was above 512 µg/mL; in the data set on Candida [2], above 512 µg/mL; against Staphylococcus aureus [3] it was above 512 µg/mL; in the data set on Pseudomonas aeruginosa [4] it was above 512 µg/mL. Also, the MIC against Shigella dysenteriae was above 512 µg/mL; against Bacillus subtilis, 512 µg/mL (≈ 635 µM); in data set [6], above 512 µg/mL; with Staphylococcus aureus [7], 32 µg/mL (≈ 39.7 µM); with Candida albicans it was above 512 µg/mL. Further, in data set [5] (read-out: logP), the logP amounted to 7.16.

On to `Cc1c(C(=O)NNCc2nc3ccccc3[nH]2)sc(C(=O)NNCc2nc3ccccc3[nH]2)c1C`, for which the MIC is 512 µg/mL (≈ 1050 µM) in the data set with Escherichia coli [1]; 256 µg/mL (≈ 524 µM) with Micrococcus luteus; 256 µg/mL (≈ 524 µM) in the data set on Bacillus; 256 µg/mL (≈ 524 µM) against Candida [2]; above 512 µg/mL with Staphylococcus aureus [3]; above 512 µg/mL in the data set with Pseudomonas aeruginosa [4]. Moreover, the MIC against Shigella dysenteriae was 512 µg/mL (≈ 1050 µM); against Bacillus subtilis, 128 µg/mL (≈ 262 µM); in data set [6] it was 512 µg/mL (≈ 1050 µM); against Staphylococcus aureus [7] it was above 512 µg/mL; against Candida albicans it was above 512 µg/mL. For the same molecule, the logP in [5] (read-out: logP) was determined as 1.25.

For `Cc1c(C(=O)NN)sc(C(=O)NNCc2nc3ccccc3[nH]2)c1C`, the MIC with Escherichia coli [1] stood at 512 µg/mL (≈ 1430 µM); with Micrococcus luteus, 128 µg/mL (≈ 357 µM); in the data set with Bacillus, 128 µg/mL (≈ 357 µM); with Candida [2], 128 µg/mL (≈ 357 µM); against Staphylococcus aureus [3], 256 µg/mL (≈ 714 µM); in the data set with Pseudomonas aeruginosa [4], 256 µg/mL (≈ 714 µM). Besides, the MIC in the data set on Shigella dysenteriae came out at 512 µg/mL (≈ 1430 µM); against Bacillus subtilis, 64 µg/mL (≈ 179 µM); in data set [6], 64 µg/mL (≈ 179 µM); against Staphylococcus aureus [7], 256 µg/mL (≈ 714 µM); in the data set with Candida albicans, 256 µg/mL (≈ 714 µM). For the same molecule, the logP in data set [5] (read-out: logP) was 0.84.

Consider `CCCn1c(CNNC(=O)c2sc(C(=O)NNCc3nc4ccccc4n3CCC)c(C)c2C)nc2ccccc21`, for which the MIC against Escherichia coli [1] stood at 256 µg/mL (≈ 447 µM); in the data set with Micrococcus luteus, 256 µg/mL (≈ 447 µM); against Bacillus it was 256 µg/mL (≈ 447 µM); in the data set with Candida [2] it was 256 µg/mL (≈ 447 µM); in the data set on Staphylococcus aureus [3], 32 µg/mL (≈ 55.9 µM); in the data set on Pseudomonas aeruginosa [4], 128 µg/mL (≈ 223 µM). Besides, the MIC against Shigella dysenteriae was 256 µg/mL (≈ 447 µM); with Bacillus subtilis it was 256 µg/mL (≈ 447 µM); in data set [6], 256 µg/mL (≈ 447 µM); in the data set on Staphylococcus aureus [7], 512 µg/mL (≈ 894 µM); against Candida albicans, 512 µg/mL (≈ 894 µM). Further, in [5] (read-out: logP), the logP came to 3.7.

On to `CCCCCCn1c(CNNC(=O)c2sc(C(=O)NNCc3nc4ccccc4n3CCCCCC)c(C)c2C)nc2ccccc21`, for which the MIC came out at 8 µg/mL (≈ 12.2 µM) against Escherichia coli [1]; 64 µg/mL (≈ 97.4 µM) with Micrococcus luteus; 64 µg/mL (≈ 97.4 µM) with Bacillus; 32 µg/mL (≈ 48.7 µM) against Candida [2]; 4 µg/mL (≈ 6.09 µM) against Staphylococcus aureus [3]; 32 µg/mL (≈ 48.7 µM) with Pseudomonas aeruginosa [4]. Further, the MIC in the data set with Shigella dysenteriae was 64 µg/mL (≈ 97.4 µM); with Bacillus subtilis it was 32 µg/mL (≈ 48.7 µM); in data set [6], 64 µg/mL (≈ 97.4 µM); against Staphylococcus aureus [7], 32 µg/mL (≈ 48.7 µM); in the data set with Candida albicans, 32 µg/mL (≈ 48.7 µM). In addition, in [5] (read-out: logP), the logP is 6.62.

In the case of `CCCCCCCCn1c(CNNC(=O)c2sc(C(=O)NNCc3nc4ccccc4n3CCCCCCCC)c(C)c2C)nc2ccccc21`, the MIC in the data set with Escherichia coli [1] is 32 µg/mL (≈ 44.9 µM); against Micrococcus luteus it was 16 µg/mL (≈ 22.4 µM); against Bacillus it was above 512 µg/mL; in the data set on Candida [2], 4 µg/mL (≈ 5.61 µM); with Staphylococcus aureus [3], 8 µg/mL (≈ 11.2 µM); in the data set with Pseudomonas aeruginosa [4], 16 µg/mL (≈ 22.4 µM). The MIC is 16 µg/mL (≈ 22.4 µM) in the data set with Shigella dysenteriae; 32 µg/mL (≈ 44.9 µM) with Bacillus subtilis; 64 µg/mL (≈ 89.8 µM) in data set [6]; 32 µg/mL (≈ 44.9 µM) in the data set with Staphylococcus aureus [7]; 16 µg/mL (≈ 22.4 µM) against Candida albicans. For the same molecule, in data set [5] (read-out: logP), the logP is 8.19.

Consider `CCCCCCCCCCn1c(CNNC(=O)c2sc(C(=O)NNCc3nc4ccccc4n3CCCCCCCCCC)c(C)c2C)nc2ccccc21`, for which the MIC against Escherichia coli [1] stood at 4 µg/mL (≈ 5.2 µM); against Micrococcus luteus, 16 µg/mL (≈ 20.8 µM); against Bacillus, 8 µg/mL (≈ 10.4 µM); against Candida [2], 2 µg/mL (≈ 2.6 µM); against Staphylococcus aureus [3] it was 2 µg/mL (≈ 2.6 µM); against Pseudomonas aeruginosa [4], 4 µg/mL (≈ 5.2 µM). Further, the MIC came to 8 µg/mL (≈ 10.4 µM) against Shigella dysenteriae; 4 µg/mL (≈ 5.2 µM) against Bacillus subtilis; 4 µg/mL (≈ 5.2 µM) in data set [6]; 2 µg/mL (≈ 2.6 µM) against Staphylococcus aureus [7]; 4 µg/mL (≈ 5.2 µM) in the data set with Candida albicans. Moreover, the outcome at Albumin was Active. Moreover, the Ratio came out at 8 with Pseudomonas aeruginosa [8], 8 with Escherichia coli [9], 8 in the data set with Staphylococcus aureus [10] and 2 in the data set with Candida [11]. The logP entry in data set [5] is recorded as “ND(Insoluble)”.
